Source: PubChem BioAssay
Shown are actives, neighbours in structure and some others; about 3.5% of the full set was active somewhere.
PglD DTNB – inhibitors of Campylobacter jejuni PglD acetyltransferase | purified PglD enzyme, DTNB colorimetric CoA detection | inhibition, % at 12.5 µM | 360,000 compounds, 0.098% hits | AID 602405; in the data active = inhibition above about 16%, passing the limit was not always enough; inconclusive = no clear call, values can overlap the other calls
FN deposit inh – fibronectin deposition inhibition. AID 743247. 350,000 compounds, 0.086% hits. AH1F fibroblasts, Alexa488-fibronectin deposition fluorescence, overnight. inhibition, % at 12.6 µM;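 active = mean inhibition across replicates of 30% or more, regardless of how many single replicates reach that level; inconclusive = mean under 30% yet at least half of replicates reach 30%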
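Schedule: 1 h cell adhesion before compound, then overnight fibronectin incubation; test system: AH1F fibroblast monolayer depositing Alexa488-labelled fibronectin into matrix; quantity: 10000 AH1F cells per well; probe or stimulus: fluorescent fibronectin at 24 nM final; signal: fluorescence, ex 485 nm, em 525 nm; evaluation: percent inhibition as loss of matrix-bound fibronectin fluorescence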
Ecoli rRNA inh – inhibitors of bacterial rRNA selective over humanized ribosomes. E. coli WT GFP vs humanized-ribosome RFP mutants, fluorescence, 24 h; hits give low values; DMSO median 0, no signal -100. GFP signal change (wild-type ribosome), % (test concentration not listed). 350,000 compounds, 1.6% hits. AID 720706;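 active = significant combined selectivity score with lowered wild-type GFP, culture density cut under 30%, mutant RFP and density less affected; inactive = any of these conditions unmet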
Env fusion inh – inhibitors of HIV Env-mediated cell fusion; HeLa-JRFL Env/CEM21 cell fusion, luciferase; 360,000 compounds, 1.1% hits; inhibition, % at 12.3 µM;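 active = mean replicate inhibition score of at least 50 and every replicate individually at or above 50; inconclusive = only one of the two criteria met; inactive = mean below 50 and not all replicates reaching 50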
PGC1a acetyl inh – PGC1a acetylation modulation, inhibitor mode; U2OS PGC1a acetylation, AlphaScreen anti-acetyl-lysine; with virally co-expressed GCN5 acetyltransferase; inhibition, % at 15.6 µM; 350,000 compounds, 0.17% hits;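 active = every replicate shows inhibition of at least 40%; inconclusive = mean inhibition at least 40% but some replicate below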
DENV2 CPE rescue – protects cells from dengue virus 2 cytopathic effect; DENV2-infected cells, cytopathic effect rescue, plate reader; CPE inhibition, % at 9.99 µM; 350,000 compounds, 1.7% hits; in the data active = CPE inhibition above about 20%, passing the limit was not always enough; inconclusive = no clear call, values can overlap the other calls; tested in BHK-21 cells
Of the large screens only hits and unclear results are named; the others gave an inactive call; ! = not confirmed by another sample; [ ] = another dose, or the depositor's remark.

COc1ccc(NC(=O)Nc2ccc3c(c2)C(=O)N([C@@H](C)CO)C[C@@H](C)[C@H](CN(C)Cc2ccncc2)OCCCC[C@@H](C)O3)cc1	none (no result: FN deposit inh, DENV2 CPE rescue)
COCC(=O)Nc1ccc2c(c1)OC[C@@H](C)N(Cc1ccccc1OC)C[C@H](C)[C@H](OC)CN(C)C2=O	none (no result: Env fusion inh)
N#Cc1ccc(-c2ccc([C@@H]3[C@@H]4CN(Cc5cocn5)C[C@H]3N4)cc2)cc1	DENV2 CPE rescue 99 (no result: PglD DTNB, Env fusion inh)
COc1ccc(-c2cc(=O)oc3cc(OC(=O)C4CCCCC4)c(Cl)cc23)cc1	Env fusion inh 66 (no result: PglD DTNB, PGC1a acetyl inh)
O=C(Nc1nncs1)C1c2ccccc2Oc2ccccc21	Env fusion inh 59 (no result: PglD DTNB, Ecoli rRNA inh, PGC1a acetyl inh, DENV2 CPE rescue)
O=C(c1ccccc1F)N1C[C@@H]2[C@H](c3ccccc31)[C@H](CO)N2CC1CCCCC1	none (no result: FN deposit inh, Env fusion inh, DENV2 CPE rescue)
Cc1ccc(S(=O)(=O)N2C/C=C\CN(S(=O)(=O)c3ccccc3Br)CC2)cc1	none
CO[C@@H]1CN(C)C(=O)c2cc(NC(C)=O)ccc2OC[C@@H](C)N(C(=O)Cc2ccccn2)C[C@H]1C	none (no result: Env fusion inh)
Nc1ncc([N+](=O)[O-])c(N2CCCCCC2)n1	PGC1a acetyl inh 53
C[C@H](CO)N1C[C@H](C)[C@H](CN(C)S(=O)(=O)c2cccs2)Oc2ncccc2C1=O	DENV2 CPE rescue 37 (no result: FN deposit inh, Env fusion inh)
COc1cc(NC(=O)c2nccn2C)cc(C(=O)Nc2cccc(C(F)(F)F)c2)c1	DENV2 CPE rescue 110! (no result: PGC1a acetyl inh)
COc1ccc(NC(C)(C)c2nnnn2-c2c(C)cccc2C)cc1	Ecoli rRNA inh -25 (no result: PglD DTNB, PGC1a acetyl inh)
CC(C)NC(=O)Nc1ccc2c(c1)CC(=O)N([C@@H](C)CO)C[C@H](C)[C@@H](CN(C)S(=O)(=O)c1cccs1)O2	none
C[C@H]1CN([C@@H](C)CO)C(=O)Cc2cc(NS(C)(=O)=O)ccc2O[C@@H]1CN(C)C(=O)Nc1ccc(F)cc1	none (no result: Env fusion inh)
CCOC(=O)Cn1c(-c2ccc(OC)cc2)c(-c2ccc(OC)cc2)nnc1=O	Ecoli rRNA inh -22
Cc1ccccc1C(=O)N1CCN(c2ccc(NC(=O)c3ccc4c(c3)OCCO4)cc2)CC1	none (no result: PglD DTNB, PGC1a acetyl inh)
COc1ccc(S(=O)(=O)Nc2ccc3c(c2)C(=O)N([C@H](C)CO)C[C@H](C)[C@H](CN(C)Cc2ccc4c(c2)OCO4)OCCCC[C@H](C)O3)cc1	DENV2 CPE rescue 59
CC=Cc1ccc2n(c1=O)C[C@@H]1[C@@H](CO)[C@H](C(=O)NC3Cc4ccccc4C3)[C@H]2N1C(C)=O (mixture of isomers)	DENV2 CPE rescue 31 (no result: FN deposit inh, Env fusion inh, PGC1a acetyl inh)
Cc1noc(C)c1NC(=O)Nc1ccc2c(c1)C(=O)N([C@H](C)CO)C[C@H](C)[C@H](CN(C)C(=O)Nc1ccccc1)OCCCC[C@H](C)O2	DENV2 CPE rescue 68
CSc1nc(-c2ccc(Cl)cc2)c(C#N)c(=O)[nH]1	Env fusion inh 59 (no result: PglD DTNB, PGC1a acetyl inh, DENV2 CPE rescue)
COc1cc2c(cc1OC)C(c1ccc(-c3cc(Cl)ccc3Cl)o1)=NCC2	none (no result: Ecoli rRNA inh, Env fusion inh, DENV2 CPE rescue)
C[C@@H]1CN([C@H](C)CO)C(=O)c2cc(NS(=O)(=O)c3ccccc3)ccc2O[C@@H]1CN(C)C(=O)NC1CCCCC1	none (no result: FN deposit inh, Env fusion inh)
COc1cccc(C(=O)N[C@H](C(=O)N2CCC[C@H]2C(=O)NCCc2ccccc2Cl)C2CCCCC2)c1	DENV2 CPE rescue 29 (no result: PglD DTNB, PGC1a acetyl inh)
COC(=O)c1cn(CCNC(=O)[C@@H](NS(=O)(=O)c2ccc(C)cc2)C(C)C)nn1	none (no result: PglD DTNB, FN deposit inh, Ecoli rRNA inh)
C[C@H]1CN([C@@H](C)CO)C(=O)c2cc(NC(=O)Nc3ccc4c(c3)OCO4)ccc2O[C@H]1CN(C)S(=O)(=O)c1cccs1	Env fusion inh 57[16.7 µM]
O=C(C[C@H]1CC[C@H]2[C@@H](COC[C@H](O)CN2Cc2ccc3c(c2)OCO3)O1)Nc1ccc(-c2ccccc2)cc1	none
CCCCCC(O)(c1ccc(OC)cc1)C(CN1CCOCC1)c1ccccc1 (stereo not given)	none (no result: PGC1a acetyl inh)
CC(=O)c1sc(N/N=C2\CC3CC2C(C)C3(C)C)nc1C (stereo not given)	Ecoli rRNA inh -31 (no result: PglD DTNB)
COc1ccccc1S(=O)(=O)N[C@H]1C=C[C@H](CC(=O)NCc2cc(F)cc(F)c2)O[C@@H]1CO	DENV2 CPE rescue inconclusive (no result: FN deposit inh)
Cc1ccc(S(=O)(=O)/N=C2/C=C(Sc3ncn[nH]3)C(=O)c3ccccc32)cc1	PGC1a acetyl inh 77 (no result: FN deposit inh, Ecoli rRNA inh, Env fusion inh, DENV2 CPE rescue)
COc1ccc(NC(=O)Nc2ccc3c(c2)N(C)C(=O)CS3)cc1OC	none
C[C@H](CO)N1C[C@H](C)[C@@H](CN(C)C(=O)Cc2ccccc2)OCCCC[C@H](C)Oc2ccc(NS(=O)(=O)c3cccs3)cc2C1=O	none (no result: FN deposit inh)
CCCCN(C)CCNC(=O)c1cc2cc3ccc(OC)cc3nc2o1	none
